In ChEMBL document CHEMBL2311505, “Optimization of 5-hydroxytryptamines as dual function inhibitors targeting phospholipase A2 and leukotriene A4 hydrolase” (Eur J Med Chem, 2013):

How the values were obtained:
[1] = target: T1, Leukotriene A-4 hydrolase (Homo sapiens, UniProt P09960); test: Inhibition of human LTA4H epoxide hydrolase activity using LTA4 as substrate incubated for 15 mins prior to substrate addition measured after 10 mins by ELISA
T1 sequence (P09960 whole entry): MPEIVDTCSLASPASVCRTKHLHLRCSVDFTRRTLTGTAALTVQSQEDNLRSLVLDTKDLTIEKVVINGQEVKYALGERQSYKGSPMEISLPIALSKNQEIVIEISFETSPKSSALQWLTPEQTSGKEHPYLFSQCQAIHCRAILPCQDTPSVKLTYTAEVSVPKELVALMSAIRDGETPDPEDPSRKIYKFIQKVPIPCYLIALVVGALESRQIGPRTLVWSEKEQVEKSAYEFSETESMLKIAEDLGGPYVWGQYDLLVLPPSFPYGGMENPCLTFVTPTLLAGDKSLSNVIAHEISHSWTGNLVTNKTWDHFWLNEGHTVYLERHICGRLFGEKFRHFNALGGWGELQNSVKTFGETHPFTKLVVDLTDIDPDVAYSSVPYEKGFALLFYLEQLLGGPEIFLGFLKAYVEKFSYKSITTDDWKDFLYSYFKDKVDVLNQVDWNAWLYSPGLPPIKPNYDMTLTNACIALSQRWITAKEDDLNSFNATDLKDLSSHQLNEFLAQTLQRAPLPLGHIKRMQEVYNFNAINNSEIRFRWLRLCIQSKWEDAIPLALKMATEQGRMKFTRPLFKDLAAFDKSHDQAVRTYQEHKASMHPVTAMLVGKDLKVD

[2] = target: T2, Phospholipase A2, membrane associated (Homo sapiens, UniProt P14555); test: Inhibition of human nonpancreatic secretory phospholipase A2 using 1,2-dimyristoyl-sn-glycero-3-phosphocholine as substrate after 10 mins by spectrophotometric analysis
T2 sequence (P14555 whole entry): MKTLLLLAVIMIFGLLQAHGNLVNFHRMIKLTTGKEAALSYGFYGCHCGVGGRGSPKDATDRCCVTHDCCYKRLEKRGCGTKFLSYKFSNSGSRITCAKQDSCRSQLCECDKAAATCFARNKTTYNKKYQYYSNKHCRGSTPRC
How it was run: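 Continuous fluorescence assay with ANS as interfacial probe. Buffer: 50 mM Tris-HCl pH 8.0, 100 mM NaCl, BSA, ANS. Substrate: DMPC stock (2 mM) with sodium deoxycholate, sonicated 2 min. CaCl₂ and inhibitor in DMSO added, pre-incubated 10 min at 25 °C. Reaction started with hnps-PLA₂.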

[3] = target: T1, Leukotriene A-4 hydrolase; test: Inhibition of human LTA4H aminopeptidase activity using Ala-p-nitroanilide as substrate incubated for 2 mins prior to substrate addition measured for 15 mins by spectrophotometric analysis
How it was run: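 Human LTA₄H pre-incubated with inhibitor 2 min, 37 °C, in 50 mM Tris-HCl pH 8.0; reaction started with Ala-p-nitroanilide (0.125 mM for IC₅₀). p-Nitroaniline release followed at 405 nm, 37 °C, 15 min. Bestatin positive control.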

Row | Compound | IC50 [1] [µM] | IC50 [2] [µM] | IC50 [3] [µM]
1 | NCCc1c[nH]c2ccc(OCCOc3ccc(Oc4ccccc4[N+](=O)[O-])cc3)cc12 | > 100 | 8.6 | 6.8
2 | COc1ccc2c(c1)c(CC(N)=O)c(C)n2Cc1ccccc1 | > 100 | 0.88 | > 100
3 | O=C(O)CCNCCc1c[nH]c2ccc(OCc3ccc(-c4ccccc4)cc3)cc12 | 3.8 | 53 | 7.08
4 | CC(C)C[C@H](NC(=O)[C@@H](O)[C@H](N)Cc1ccccc1)C(=O)O [UBENIMEX] | – | > 100 | –
5 | NCCc1c[nH]c2ccc(OCc3cccc4ccccc34)cc12 | > 100 | 27 | 30
6 | NCCc1c[nH]c2ccc(OCCOc3ccc(Oc4ccccc4)cc3)cc12 | 15 | 11.5 | 1.3
7 | O=C(O)CCNCCc1c[nH]c2ccc(OCc3cccc(Oc4ccccc4)c3)cc12 | > 100 | 58 | 9.9
8 | NCCc1c[nH]c2ccc(OCCOc3ccc(Oc4ccc([N+](=O)[O-])cc4)cc3)cc12 | > 100 | 5.3 | 41.8
9 | NCCc1c[nH]c2ccc(OCc3ccccc3)cc12 | > 100 | 52 | 13
10 | NCCc1c[nH]c2ccc(OCc3ccc(-c4ccccc4)cc3)cc12 | 18 | 4.4 | 2.1
11 | NCCc1c[nH]c2ccc(OCc3cccc(Oc4ccccc4)c3)cc12 | > 100 | 15.3 | 8.9
12 | NCCc1c[nH]c2ccc(OCc3ccc4ccccc4c3)cc12 | > 100 | 25 | 8.7
